Converted amounts (≈) assume the structure as drawn. The source made the active and inactive calls. The rule behind the calls is not given here.
Columns and labels:
Pichia kudriavzevii [1] = experiment: Increase in ERG11 mRNA expression in Candida krusei B2401 after 60 mins by hot-phenol extraction based Northern blotting; format: functional, organism-based
Pichia kudriavzevii [2] = experiment: Increase in ABC1 mRNA expression in Candida krusei B2402 after 60 mins by hot-phenol extraction based Northern blotting; format: functional, organism-based
[3] = target: ATP binding cassette transporter Abc1p (Issatchenkia orientalis) (UniProt Q09GQ4); experiment: Inhibition of Candida krusei B2399 Abc1p assessed as reduction of itraconazole MIC at 5 ug after 48 hrs by agarose diffusion assay; details: Pichia kudriavzevii
[4] = target: ATP binding cassette transporter Abc1p (Issatchenkia orientalis) (UniProt Q09GQ4); experiment: Inhibition of Candida krusei Abc1p expressed in Saccharomyces cerevisiae isolate AD assessed as reduction of itraconazole MIC at 5 ug after 48 hrs by agarose diffusion assay; details: Pichia kudriavzevii
[5] = target: ATP binding cassette transporter Abc1p (Issatchenkia orientalis) (UniProt Q09GQ4); experiment: Inhibition of Candida krusei IF011 Abc1p assessed as reduction of itraconazole MIC at 5 ug after 48 hrs by agarose diffusion assay; details: Pichia kudriavzevii
[6] = target: ATP binding cassette transporter Abc1p (Issatchenkia orientalis) (UniProt Q09GQ4); experiment: Inhibition of Candida krusei […] expressed in Saccharomyces cerevisiae isolate ADdelta assessed as fractional inhibitory concentration index at 2.5 ug/ml after 48 hrs by checkerboard susceptibility assay; details: Pichia kudriavzevii
How it was run: (§1)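 Checkerboard susceptibility assay combining the Abc1p inhibitor with FLC or ITC. MICs were determined at various inhibitor concentrations. The fractional inhibitory concentration index was calculated for each combination.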

Pichia kudriavzevii [7] = experiment: Antimicrobial activity against Candida krusei NZCDC 89.221 after 48 hrs by CLSI method; format: functional
How it was run: (§2)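 Azole MICs were determined by the CLSI M27-A2 broth microdilution reference method. They were interpreted against the CLSI breakpoints. Strains were maintained in YPD medium (1% yeast extract, 2% peptone, 2% glucose).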

Pichia kudriavzevii [8] = experiment: Antimicrobial activity against Candida krusei IFO0011 after 48 hrs by CLSI method; format: functional; details: IFO0011, 48 h; how it was run: as §2
Saccharomyces cerevisiae [9] = experiment: Antimicrobial activity against Saccharomyces cerevisiae isolate ADdelta overexpressing Candida albicans ERG11A after 48 hrs by liquid microdilution assay; format: functional
How it was run: (§3)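 Liquid broth microdilution susceptibility assay in CSM medium at pH 7.0, which was also the medium used for the expression studies. Fungal strains were maintained in YPD. The S. cerevisiae test strains carry C. krusei ABC1 or fungal ERG11 alleles integrated at the chromosomal PDR5 locus.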

Pichia kudriavzevii [10] = experiment: Antimicrobial activity against Candida krusei B2399 after 48 hrs by liquid microdilution assay; format: functional; details: B2399, 48 h; how it was run: as §3
Saccharomyces cerevisiae [11] = experiment: Fold resistant, ratio of MIC for Saccharomyces cerevisiae isolate ADdelta overexpressing Candida krusei ERG11g to MIC for Saccharomyces cerevisiae isolate ADdelta overexpressing Abc1p; format: functional
How it was run: (§4)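 Fold resistance is the ratio of azole MICs between S. cerevisiae overexpressing strains. The MICs were measured by liquid broth microdilution in CSM medium at pH 7.0. The ERG11 or ABC1 constructs are integrated at the PDR5 locus.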

Saccharomyces cerevisiae [12] = experiment: Antimicrobial activity against Saccharomyces cerevisiae isolate ADdelta overexpressing Candida krusei ERG11g after 48 hrs by liquid microdilution assay; format: functional; how it was run: as §3
Pichia kudriavzevii [13] = experiment: Increase in ERG11 mRNA expression in Candida krusei B2400 at MIC concentration after 80 mins by hot-phenol extraction based Northern blotting; format: functional, organism-based
Pichia kudriavzevii [14] = experiment: Antimicrobial activity against Candida krusei NZCDC 89.221 after 48 hrs by liquid microdilution assay; format: functional; details: NZCDC 89.221, 48 h; how it was run: as §3
Pichia kudriavzevii [15] = experiment: Antimicrobial activity against Candida krusei NZCDC 89.021 after 48 hrs by liquid microdilution assay; format: functional; details: NZCDC 89.021, 48 h; how it was run: as §3
Pichia kudriavzevii [16] = experiment: Antimicrobial activity against Candida krusei NZCDC 89.102 after 48 hrs by CLSI method; format: functional; how it was run: as §2
Pichia kudriavzevii [17] = experiment: Increase in ERG11 mRNA expression in Candida krusei B2399 at MIC concentration after 1 hr by hot-phenol extraction based Northern blotting; format: functional, organism-based
How it was run: (§5)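 Northern blot. Logarithmically grown C. krusei B2399 was exposed to azoles for 60 min (FLC 1x MIC; VRC, MCZ, ITC 2x MIC) or to FLC at 1x MIC over a time course. About 100 OD units of cells were harvested. Total RNA was extracted with hot phenol, and 10 µg was run on 1.2% denaturing agarose. Blots were probed with radiolabelled ABC1 or ERG11, with ACT1 as internal control.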

Saccharomyces cerevisiae [18] = experiment: Antimicrobial activity against Saccharomyces cerevisiae isolate ADdelta overexpressing Saccharomyces cerevisiae ERG11 after 48 hrs by liquid microdilution assay; format: functional; how it was run: as §3
Saccharomyces cerevisiae [19] = experiment: Fold resistant, ratio of MIC for Saccharomyces cerevisiae isolate ADdelta overexpressing Candida albicans ERG11A to MIC for Saccharomyces cerevisiae isolate ADdelta overexpressing Abc1p; format: functional; how it was run: as §4
Saccharomyces cerevisiae [20] = experiment: Antimicrobial activity against Saccharomyces cerevisiae isolate ADdelta overexpressing Abc1p after 48 hrs by liquid microdilution assay; format: functional; how it was run: as §3
Saccharomyces cerevisiae [21] = experiment: Antimicrobial activity against Saccharomyces cerevisiae isolate AD overexpressing Candida krusei ERG11C after 48 hrs by liquid microdilution assay; format: functional; how it was run: as §3
Pichia kudriavzevii [22] = experiment: Antimicrobial activity against Candida krusei B2399 after 48 hrs by CLSI method; format: functional; details: B2399, 48 h; how it was run: as §2
Pichia kudriavzevii [23] = experiment: Antimicrobial activity against Candida krusei NZCDC 90.147 after 48 hrs by CLSI method; format: functional; how it was run: as §2
Pichia kudriavzevii [24] = experiment: Antimicrobial activity against Candida krusei IFO0011 after 48 hrs by liquid microdilution assay; format: functional; details: IFO0011, 48 h; how it was run: as §3
Saccharomyces cerevisiae [25] = experiment: Fold resistant, ratio of MIC for Saccharomyces cerevisiae isolate ADdelta overexpressing Saccharomyces cerevisiae ERG11 to MIC for Saccharomyces cerevisiae isolate ADdelta overexpressing Abc1p; format: functional; how it was run: as §4
Pichia kudriavzevii [26] = experiment: Antimicrobial activity against Candida krusei NZCDC 90.147 after 48 hrs by liquid microdilution assay; format: functional; details: NZCDC 90.147, 48 h; how it was run: as §3
Pichia kudriavzevii [27] = experiment: Increase in ABC1 mRNA expression in Candida krusei B2399 at MIC concentration after 320 mins by hot-phenol extraction based Northern blotting; format: functional, organism-based; how it was run: as §5
Pichia kudriavzevii [28] = experiment: Antimicrobial activity against Candida krusei NZCDC 89.021 after 48 hrs by CLSI method; format: functional; details: NZCDC 89.021, 48 h; how it was run: as §2
Saccharomyces cerevisiae [29] = experiment: Fold resistant, ratio of MIC for Saccharomyces cerevisiae isolate ADdelta overexpressing Candida krusei ERG11C to MIC for Saccharomyces cerevisiae isolate ADdelta overexpressing Abc1p; format: functional; how it was run: as §4
Pichia kudriavzevii [30] = experiment: Antimicrobial activity against Candida krusei NZCDC 89.102 after 48 hrs by liquid microdilution assay; format: functional; details: NZCDC 89.102, 48 h; how it was run: as §3
[31] = target: ATP binding cassette transporter Abc1p (Issatchenkia orientalis) (UniProt Q09GQ4); experiment: Inhibition of Candida krusei B2399 Abc1p assessed as fractional inhibitory concentration index at 2.5 ug/ml after 48 hrs by checkerboard susceptibility assay; details: Pichia kudriavzevii; how it was run: as §1
Pichia kudriavzevii [32] = experiment: Increase in ERG11 mRNA expression in Candida krusei B2399 at > 200 ug/ml after up to 320 mins by hot-phenol extraction based Northern blotting; format: functional, organism-based; how it was run: as §5
[33] = target: ATP binding cassette transporter Abc1p (Issatchenkia orientalis) (UniProt Q09GQ4); experiment: Inhibition of Candida krusei ABC1 expressed in Saccharomyces cerevisiae isolate ADdelta at 23 nM; details: Pichia kudriavzevii

For `CC(C)[C@@H](C)/C=C/[C@@H](C)[C@H]1CC[C@H]2C3=CC=C4C[C@@H](O)CC[C@]4(C)[C@H]3CC[C@]12C`, the Activity (Pichia kudriavzevii [1]) was “inactive” and the Activity (Pichia kudriavzevii [2]) was “inactive”.
For `C=CC[C@@H]1/C=C(\C)C[C@H](C)C[C@H](OC)[C@H]2O[C@@](O)(C(=O)C(=O)N3CCCC[C@H]3C(=O)O[C@H](/C(C)=C/[C@@H]3CC[C@@H](O)[C@H](OC)C3)[C@H](C)[C@@H](O)CC1=O)[C@H](C)C[C@@H]2OC`, the Activity [3] was “Active”, the Activity [4] was “Active” and the Activity [5] was “Active”.
`OC(Cn1cncn1)(Cn1cncn1)c1ccc(F)cc1F` [FLUCONAZOLE] showed a fractional inhibitory concentration index (FICI) [6] of 0.112, an MIC (Pichia kudriavzevii [7]) of 32 µg/mL (≈ 104 µM) and an MIC (Pichia kudriavzevii [8]) of 128 µg/mL (≈ 418 µM). The MIC (Saccharomyces cerevisiae [9]) was 2 µg/mL (≈ 6.53 µM), the MIC (Pichia kudriavzevii [10]) was 256 µg/mL (≈ 836 µM) and the ratio (Saccharomyces cerevisiae [11]) was 128. For the same compound, the MIC (Saccharomyces cerevisiae [12]) was 64 µg/mL (≈ 209 µM), the Activity (Pichia kudriavzevii [13]) was “Active” and the MIC (Pichia kudriavzevii [14]) was 256 µg/mL (≈ 836 µM). The MIC (Pichia kudriavzevii [15]) was 256 µg/mL (≈ 836 µM), the MIC (Pichia kudriavzevii [16]) was 32 µg/mL (≈ 104 µM) and the Activity (Pichia kudriavzevii [17]) was “Active”. The MIC (Saccharomyces cerevisiae [18]) was 2 µg/mL (≈ 6.53 µM), the ratio (Saccharomyces cerevisiae [19]) was 4 and the MIC (Saccharomyces cerevisiae [20]) was 0.5 µg/mL (≈ 1.63 µM). The MIC (Saccharomyces cerevisiae [21]) was 4 µg/mL (≈ 13.1 µM), the MIC (Pichia kudriavzevii [22]) was 32 µg/mL (≈ 104 µM) and the MIC (Pichia kudriavzevii [23]) was 128 µg/mL (≈ 418 µM). For the same compound, the MIC (Pichia kudriavzevii [24]) was 256 µg/mL (≈ 836 µM), the ratio (Saccharomyces cerevisiae [25]) was 4 and the MIC (Pichia kudriavzevii [26]) was 256 µg/mL (≈ 836 µM). For the same compound, the Activity (Pichia kudriavzevii [27]) was “Active”, the MIC (Pichia kudriavzevii [28]) was 32 µg/mL (≈ 104 µM) and the ratio (Saccharomyces cerevisiae [29]) was 8. The MIC (Pichia kudriavzevii [30]) was 256 µg/mL (≈ 836 µM), the fractional inhibitory concentration index (FICI) [31] was 0.35 and the Activity (Pichia kudriavzevii [32]) was “inactive”. The Activity [33] was “inactive”.

— ChEMBL document CHEMBL1649122, “Abc1p is a multidrug efflux transporter that tips the balance in favor of innate azole resistance in Candida krusei” (2009)
